PMC4797290 (Nucleic Acids Research, 2016)
No end group written: not given here.

Experiments:
Assay type in all cases: cell-based, Escherichia coli
[1] = test system: E. coli SQ110 DTC 23S rRNA A2503C mutant; test: MIC determination, E. coli SQ110 DTC 2503C mutant; settings: 23S rRNA mutant 2503C; highest concentration 100 μM
In short: (§1)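 E. coli SQ110 DTC background (single chromosomal rrn allele, tolC knockout) carrying 23S rRNA mutations. Cells grown exponentially in LB, diluted to A650 0.005 in 96-well plates. Peptide added in LB and 2-fold serially diluted from a top final concentration of 100 μM. Incubated overnight at 37°C with shaking. Growth read by alamarBlue addition.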

[2] = test system: E. coli SQ110 DTC 23S rRNA 2059C mutant; test: MIC determination, E. coli SQ110 DTC 2059C mutant; settings: 23S rRNA mutant 2059C, first line so labelled (r6); highest concentration 100 μM
In short: as §1

[3] = test system: E. coli SQ110 DTC 23S rRNA A2503C/A2059G double mutant; test: MIC determination, E. coli SQ110 DTC 2503C/2059G double mutant; settings: 23S rRNA double mutant; highest concentration 100 μM
In short: as §1

RRIRPRPPRLPRPRPRPLPFPRPGPRPIPRPLPFP [Bac7_1–35]
0.75 µM: MIC, SQ110 DTC 2503C [1] | MIC, SQ110 DTC 2059C [2] | MIC, SQ110 DTC 2503C/2059G [3]
